Assay results reported in the RNAGym collection of RNA variant scans (doi:10.1126/science.aae0568).
Variants at the floor of the assay were thinned out.

B1: tRNA (parent)
chain: GUUCCGUUGGCGUAAUGGUAACGCGUCUCCCUCCUAAGGAGAAGACUGCGGGUUCGAGUCCCGUACGGAACG

Variants of: B1
Assay: yeast fitness relative to wild type (ratio to wild type); higher = fitter; tRNA-Arg(CCU), competitive growth, 37 C, YPD
In short: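 Gene amplicons from the start population and from each of six end populations were read by 100-nucleotide paired-end sequencing. Those end populations came from pooled Saccharomyces cerevisiae strains carrying tRNA-Arg(CCU) gene variants at the native locus, competed in YPD at 37°C for 24 hours. Fitness relative to wild type was worked out from changes in genotype frequencies. Genotypes needed ≥ 100 starting reads, and estimates < 0.5 were set to 0.5.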

Variant	yeast fitness
U7A A40U A45G C46U	≤ 0.5
U7C A20G A21G	0.562
G6U G44C	0.755
U7A G9A G17A C24A	≤ 0.5
U7A G50A C60G U64G	≤ 0.5
U7C A37G A42C C49G C66G A70U	≤ 0.5
U7A A20G C46G G63C G67C A69U	≤ 0.5
U7A U8A G10C C27G C34G A43G C55U	≤ 0.5
U7A A14G A65C	0.662
G6C U26C C31A G38C	≤ 0.5
U7A G25C C27G C31U A45U U64C	≤ 0.5
U7A C27G C34G U54A	≤ 0.5
U7A A20C A69C	0.609
U7A U8G A36U A43U	≤ 0.5
U7C A37G A42C C49G C61U G63A	≤ 0.5
U7A U19G A21U G67A	≤ 0.5
U7A C11A A21C C29U C49U	0.544
U7A G23C C66U	≤ 0.5
U7A G9C G17C G48A A69C	≤ 0.5
U7A A21G C30G A36G C46G U54C A57U	≤ 0.5
U7A A70C	0.817
U7A U16C G17A C29U C31A G51U C66G G67U	≤ 0.5
U7A C29G C34G A36G U54C A57G	≤ 0.5
U7A C46G C61U	0.601

Variant	yeast fitness
U7A A21U A45C	≤ 0.5
U7A A14G C31U G39C A40C A45U U47C G68C	≤ 0.5
U7A A20G C29U A57C	≤ 0.5
U7A C29U C61U G68C	0.582
U7A C29U C31A	≤ 0.5
U7A G39A A45G U47G	0.623
U7A G41A C61A	≤ 0.5
U7A C22G C30U U32C A37G A70G	≤ 0.5
U7C A14C G18A A43C A57U G63A	≤ 0.5
U7A A43U	0.622
U7A G9C A15G G23A U53A	0.505
U7A A21G C30G A36G C46G A57U	0.545
U7C A42C C55U	≤ 0.5
G6C U53C A65G	≤ 0.5
U7A C30A G51A	≤ 0.5
U7A C24G C31U C55A	≤ 0.5
U7A C27U C29U G63A	0.598
U7A A15G G23A G25A A69C	≤ 0.5
U7A G10C C22U C27G C66U	≤ 0.5
U7C A21C C31A	≤ 0.5
U7A C62A A69G A70G	≤ 0.5
U7A G10C	0.617
U7A G10U	0.614
U7A A37C G51A G67A	≤ 0.5

Variant	yeast fitness
U7A C31A	0.634
U7A C34G U59G G68U	≤ 0.5
U7A C27A G50C	≤ 0.5
U7A A14G G18C U54C	≤ 0.5
U7A U16C A21U U26A C46U	0.681
U7A G12A	0.783
U7A G10C G41A	≤ 0.5
U7C A14G U19G C29G C49A G52C G63A	≤ 0.5
U7A G50C A57C C61U	≤ 0.5
U7A C33A A45C G68A	≤ 0.5
U7C A14G U19G C29G C49A G52C	≤ 0.5
U7C A21C C34G U35G G44C C61G	0.636
U7A C22U U28A C29G C33A A42U A70U	≤ 0.5
U7A G23A C24U U35A C60A	0.632
U7A A37U C49U C55U A57C C61U	0.934
U7C A69C	0.921
U7C A36G	0.888
U7A G50A C62U A69C	0.614
U7A G38A G52C A57C	≤ 0.5
U7A G9C C24A A43U G52A	≤ 0.5
U7A U8G C22U C30U A42G C61A	≤ 0.5
U7A G9C A40C C62A	≤ 0.5
U7A U13G C55G	≤ 0.5
U7C A15G G17A A65C A70G	≤ 0.5

Variant	yeast fitness
G6C U32A	0.756
U7A G10C C27G U32A G56A A57U	≤ 0.5
G6C U28A C33G	≤ 0.5
U7A U8A G41A A70U	≤ 0.5
U7A C46U U59C C62G A65U	≤ 0.5
U7C A40G A43C	0.77
U7A A15G G23A	0.638
U7A U59A	0.778
U7A U59C	0.662
U7A A40U	0.714
U7A A40C	0.724
U7A A20U	0.776
U7A A15U	0.587
U7C A14C G63C	0.573
U7A U8A G10C C27G C34G A42G C55U	≤ 0.5
U7A C11G A36U C49U	≤ 0.5
U7A U8C G17A C27G C29U A43C G52A	≤ 0.5
U7A C11G A40U A42C	≤ 0.5
U7A G12C C27G C31A C46A C62G	≤ 0.5
G6C U35C	0.866
U7A G9A U13A G48A U54G C61A	≤ 0.5
U7A A20U C55A C66U	0.894
G6C U35A A40U G41C C49A	≤ 0.5
U7A C34G G39A	≤ 0.5

Variant	yeast fitness
U7A G23A G68U	≤ 0.5
U7A C11U C49A	0.614
U7A G10A C33A A36C A69U	≤ 0.5
U7A C33U G51C	0.559
U7A A45C U47C C55U A65C A69C	≤ 0.5
U7A U16C A21U U26A C46U C60U	0.55
U7A G44C C66U	≤ 0.5
U7A C11G C60A	≤ 0.5
U7A A57U	0.572
U7A A15G G23A G63C	0.557
U7A C30A	0.669
U7A G12C C34U C66G	≤ 0.5
U7A C34G C62U G68C	0.559
U7A G9C G17C	0.55
U7A G9C C30U C34G G68C	0.56
U7A U16C G17A C29U C31A C55A	≤ 0.5
G6C U47A C60G	≤ 0.5
U7C A20U A36G A40U	≤ 0.5
U7C A21U A36U A37C	≤ 0.5
U7A C22A C31G U32G A42G G52A C62A	≤ 0.5
U7C A20U A36G C62U	≤ 0.5
U7A U19G G58A	≤ 0.5
U7A G23C A45G C60G	≤ 0.5
U7A U16C G23A C24U U35A C60A A69C	≤ 0.5

Variant	yeast fitness
U7A A45C	0.737
U7A G10A A20C C29A	0.543
U7A G17A C24U C34A A40G C61U A69U	≤ 0.5
U7A C49U	0.738
U7A A15G G18A	0.669
U7A C24U C46A	0.567
U7A C29A G58A C61G A70U	0.665
U7C A36U G50C C60A	0.57
U7C A45C G50A C62U	0.547
U7C A65U A69C	0.532
U7A G10A A15U	0.568
U7C A14G C29U C31U C33U	0.592
U7A U53A A65C A70G	≤ 0.5
U7A G12C C27G C31A C46A	≤ 0.5
U7A A36U U64C	≤ 0.5
U7A C60G A70C	≤ 0.5
U7A C22A A57C	≤ 0.5
U7A G9C	0.674
U7C A20C	0.844
U7A A15U C30G A42C U59A C60U	≤ 0.5
U7A C24U C33A	≤ 0.5
U7A G12A C30U	≤ 0.5
G6U G63C	0.615
U7A A42G	0.655

Variant	yeast fitness
U7C A14G G17A G48C A70U	≤ 0.5
U7A A36C A57C	≤ 0.5
U7A A36U	0.607
U7A U13A A21U A45U	0.649
U7C A45U	0.837
U7C A45C	0.761
U7A U8A G25A A40C C60U	≤ 0.5
U7A A21C C33A A45U A69U	≤ 0.5
U7A C11A C30U U32A	≤ 0.5
U7A C55G G58C	≤ 0.5
U7A G9A C24A	≤ 0.5
U7A G10C C30G C46U	≤ 0.5
U7A C29G A36C	0.566
G6U U35G A69U	1.03
U7C A65G	0.95
U7C A65C	0.912
U7C A40U A42U U54A	0.661
U7C A42U A43G	0.53
G6C U35C U59C	≤ 0.5
U7C A20G A40U	0.597
U7A A20G C31U A57G A70C	≤ 0.5
U7A C30U C33U C46U G68U	≤ 0.5
U7A A20G C29A	0.544
